Only some compounds are listed: those with a hit (about 2.6% of all), similar ones and a draw of the others.
SENP7 block: SENP7 protease inhibition | recombinant SENP7, Z-RLRGG-aminoluciferin luminescence, 40 min | inhibition, % at 5 µM | 330,000 compounds, 1.5% hits | AID 434973;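 active means inhibition above about 50% at the single test dose, limit read from the data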;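 further: plate controls were DMSO with enzyme for no effect and no enzyme buffer wells for full effect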
SENP6 inh: inhibitors of human SENP6 protease. Q9GZR1. Recombinant SENP6 catalytic domain, aminoluciferin luminescence. inhibition, % at 10 µM. 330,000 compounds, 1.8% hits. AID 2599;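 active means inhibition above about 50% at the single tested dose, limit read from the data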;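 further: plate controls were DMSO wells with enzyme for no effect and DMSO wells lacking enzyme for full effect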
Platelet DG rel: platelet dense granule release activity | human platelet-rich plasma, SFLLRN dense granule ATP release, luminescence | inhibition, %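 (compounds screened at 7.5 µM in platelet-rich plasma)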 | 300,000 compounds, 0.22% hits | AID 1663;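 active means mean replicate score, as percent of positive control, at or above 50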
SENP1 FRET inh: inhibitors of human SENP1 SUMO protease catalytic domain. Q9P0U3. recombinant SENP1 catalytic domain, CyPet-SUMO1-YPet FRET cleavage. inhibition, % at 10 µM. 360,000 compounds, 0.21% hits;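 active means inhibition at least 30% at 10 µM, raw YFP signal under a set limit, fluorescence ratio 0.5 to 1.5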;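 further: 0% = enzyme with DMSO and 100% = no enzyme wells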
Target sequence (Q9P0U3 419-644 limits assumed): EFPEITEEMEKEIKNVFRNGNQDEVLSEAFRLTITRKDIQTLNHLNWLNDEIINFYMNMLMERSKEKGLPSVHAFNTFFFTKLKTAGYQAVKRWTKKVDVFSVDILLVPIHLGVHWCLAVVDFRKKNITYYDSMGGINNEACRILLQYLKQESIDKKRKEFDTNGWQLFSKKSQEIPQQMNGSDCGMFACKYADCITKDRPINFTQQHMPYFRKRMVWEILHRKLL
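Material – human SENP1 catalytic domain · Input – SENP1 enzyme, 20 pM final · Compound dosing – single concentration of 10 µM compound, 0.5% DMSO final · Timing – enzyme reaction for 50 min at room temperature, dark · Measured by – FRET fluorescence in CFP and YFP emission channels · Control set – no-enzyme wells low, DMSO-plus-enzyme wells high control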
SENP8 block-1: blocks human SENP8 cleavage of Nedd8 substrate. Q96LD8. 360,000 compounds, 0.64% hits. inhibition, % at 20 µM. recombinant SENP8, Nedd8 substrate fluorescence; in the data active means inhibition mostly above about 40%, no sharp cut-off; inactive means mostly below about 27%
Target sequence (Q96LD8 whole entry, looked up): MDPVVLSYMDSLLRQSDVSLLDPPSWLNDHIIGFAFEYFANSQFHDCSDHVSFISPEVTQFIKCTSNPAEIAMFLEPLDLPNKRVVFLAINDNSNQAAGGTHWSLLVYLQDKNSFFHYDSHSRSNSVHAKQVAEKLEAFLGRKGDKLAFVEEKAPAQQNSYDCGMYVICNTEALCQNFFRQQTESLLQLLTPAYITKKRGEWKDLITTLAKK
SENP8 block-2: blocks the human protease SENP8; inhibition, % at 10 µM; Q96LD8; purified SENP8, Z-RLRGG-aminoluciferin cleavage, luminescence; 330,000 compounds, 1.2% hits; in the data active means inhibition above about 50%
SENP8 conf: human SENP8 inhibition, confirmed. 6,200 compounds, 40% hits. inhibition, % at 12.5 µM. AID 488912. shares compounds with SENP7 block. Recombinant SENP8, Z-RLRGG-aminoluciferin luminescence, 60 min;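 active means mean inhibition across replicates above about 50%, limit read from the data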
SENP6 conf: human SENP6 inhibition, confirmed; inhibition, % at 12.5 µM; recombinant SENP6, Z-RLRGG-aminoluciferin luminescence; shares compounds with SENP7 block; 6,200 compounds, 58% hits
SENP7 confirm: confirmation of human SENP7 protease inhibitors | shares compounds with SENP7 block | recombinant SENP7, Z-RLRGG-aminoluciferin luminescence, 40 min | inhibition, % at 12.5 µM | 6,200 compounds, 69% hits
Casp3 SENP sel: inhibits human caspase-3 in SENP selectivity test | inhibition, % at 12.5 µM | shares compounds with SENP7 block | AID 488918 | purified caspase-3, Z-DEVD-aminoluciferin luminescence, 60 min | 6,200 compounds, 60% hits;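 active means mean inhibition above about 50%, limit read from the data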;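 further: plate controls were enzyme with DMSO for no effect and wells without caspase-3 for full effect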
Target sequence (P42574 28-227 limits assumed): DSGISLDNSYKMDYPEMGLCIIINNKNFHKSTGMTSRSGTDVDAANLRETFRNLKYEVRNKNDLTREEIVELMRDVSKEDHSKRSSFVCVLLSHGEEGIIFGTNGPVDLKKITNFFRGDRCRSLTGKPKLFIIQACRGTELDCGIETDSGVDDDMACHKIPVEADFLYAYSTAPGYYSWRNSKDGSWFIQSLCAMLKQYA
SENP luc ctr: counter-screen for SENP inhibitors: luminescence interference | Pre-incubated SENP8/Z-RLRGG-aminoluciferin, luciferase luminescence interference | 6,200 compounds, 39% hits | shares compounds with SENP7 block | inhibition, % at 12.5 µM;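 active means mean inhibition above about 50% when retested at one dose, limit read from the data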;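 further: plate controls were DMSO wells with completed reaction for no effect and substrate without enzyme for full effect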
* hit, by the source's call; ? = inconclusive; . = no result given.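 How the source made its calls, unless noted: active means mean inhibition above about 50% in the one-dose retest (limit read from the data); inactive means the rest.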

SMILES | SENP7 block | SENP6 inh | Platelet DG rel | SENP1 FRET inh | SENP8 block-1 | SENP8 block-2 | SENP8 conf | SENP6 conf | SENP7 confirm | Casp3 SENP sel | SENP luc ctr
CCCc1[nH]n(-c2nc3ccccc3s2)c(=O)c1C=NCC(C)C | 4 | -4 | 1 | 3 | 33 | -4 | . | . | . | . | .
CCc1ccc(OCc2ccc(C(=O)O)o2)cc1 | 86* | 90* | -8 | 1 | 4 | 90* | 95* | 95* | 100* | 52* | 94*
O=C(O)CCN1C(=O)/C(=C/c2ccc(-c3nc4ccccc4s3)o2)SC1=S | 8 | 7 | -3 | -62 | 6 | -5 | . | . | . | . | .
COc1ccc(/C=C2/SC(=S)N(CC(=O)O)C2=O)cc1OCc1ccc(Cl)cc1 | 5 | 0 | -10 | -30 | -16 | -5 | . | . | . | . | .
CC(=O)c1cccc(NC(=S)N2CCN(S(=O)(=O)c3ccccc3)CC2)c1 | -6 | -6 | 0 | 0 | 2 | -1 | . | . | . | . | .
Cc1nc(NC(=O)c2cc3c(s2)CCCCC3)sc1C(=O)N(C)C | 14 | 2 | -14 | 0 | -127 | 0 | . | . | . | . | .
O=C(CCCn1cncn1)N1CCCC(N2CCN(c3ccc(F)cc3)CC2)C1 (stereo not given) | -7 | -15 | 7 | 0 | 3 | -2 | . | . | . | . | .
CN1/C(=C/C(=O)c2cccs2)Sc2ccccc21 | 83* | 90* | -6 | -29 | -284 | 84* | 94* | 94* | 102* | 94* | 92*
COc1ccc(NCc2ccc3c(c2)OCO3)cc1Cl | 1 | 11 | 3 | 0 | 10 | -3 | . | . | . | . | .
Clc1ccc(-c2csc(Nc3cccnc3)n2)cc1 | -7 | -8 | -7 | 0 | 11 | -2 | . | . | . | . | .
O=C1c2ccc3c4c(ccc(c24)C(=O)N1c1cccc(O)c1)CC3 | 1 | 17 | 1 | -109 | -155 | -2 | . | . | . | . | .
Cc1nc2ccc(NC(=O)c3ccc4ccccc4n3)cc2s1 | 71* | 3 | 2 | 1 | 1 | 6 | 11 | 12 | 40 | 51* | 5
CCN(C(C)=O)c1cnc(C=NNC(N)=S)c2ccccc12 | . | . | . | 0 | -48 | . | . | . | . | . | .
O=c1c2ccccc2nnn1CSc1ccccc1 | 78* | 87* | -6 | 2 | 27 | 75* | 81* | 81* | 96* | 88* | 85*
Nc1c(C(=O)Nc2cccc(F)c2)nnn1-c1ccc2c(c1)OCCO2 | 83* | 43 | 13 | 4 | 10 | 17 | 14 | 23 | 94* | 69* | 13
Cc1cc(NC(=O)Nc2ccccc2F)ccc1Br | 95* | 80* | -4 | 1 | 20 | 88* | 76* | 92* | 102* | 86* | 64*
COc1cccc(NC(=O)COC(=O)C2CC3CCCC(C2)C3=O)c1 (stereo not given) | -11 | -27 | . | 2 | -1 | -11 | . | . | . | . | .
N#Cc1c(NC(=O)COC(=O)c2ccc(F)cc2)sc2c1CCC2 | 51* | -4 | -9 | -3 | -4 | 1 | -5 | -4 | 2 | 10 | 8
Cc1cc(C(=O)Nc2ccc([N+](=O)[O-])cn2)cs1 | 51* | 51* | 1 | 2 | 2 | 28 | 28 | 41 | 77* | 75* | 12
COc1ccc(NC(=O)Nc2cccc3c2O[C@@H](CN(C)CC2CCCCC2)[C@@H](C)CN([C@H](C)CO)C3=O)cc1 | -1 | -3 | . | 1 | 12 | 8 | . | . | . | . | .
Cc1cc(=O)n2[nH]c(SCc3ccc(Cl)cc3)nc2n1 | 1 | 52* | -13 | 3 | 0 | 32 | 38 | 34 | 69* | 65* | 41
CCOc1ccc(-c2cn3ccccc3n2)cc1 | 72* | 49 | . | -3 | -410 | 66* | 86* | 85* | 96* | 90* | 84*
O=C(O)c1ccc(-c2noc(-c3ccccc3F)n2)cc1 | 99* | 99* | 69* | 4 | 7 | 96* | 100* | 101* | 104* | 100* | 95*
O=C(Nc1scc(-c2cccs2)c1C(=O)O)c1cccs1 | -8 | 87* | 7 | -1 | -127 | 76* | -20 | 80* | 95* | 80* | 85*
CC(=O)c1ccc(NC2=C(N3CCOCC3)C(=O)c3ccccc3C2=O)cc1 | 9 | 53* | 5 | -85 | 59* | 29 | 21 | 56* | 37 | 9 | 2
SMILES | SENP7 block | SENP6 inh | Platelet DG rel | SENP1 FRET inh | SENP8 block-1 | SENP8 block-2 | SENP8 conf | SENP6 conf | SENP7 confirm | Casp3 SENP sel | SENP luc ctr
O=C(Nc1c(-c2ccccc2)[nH][nH]c1=O)c1ccc(-c2ccccc2)cc1 | . | . | . | 4 | 16 | . | . | . | . | . | .
O=C(Nc1ccccn1)c1cc2ccccc2o1 | 98* | 97* | ? | 1 | 8 | 95* | 52* | 98* | 101* | 97* | 96*
CCc1cc(C(=O)N2CCCC(CO)(Cc3ccc(F)cc3)C2)n(C)n1 (stereo not given) | 8 | 7 | -4 | 3 | 12 | 0 | . | . | . | . | .
COCC(C)n1c(C)cc(C(=O)COC(=O)c2cc(=O)[nH]c3ccccc23)c1C (stereo not given) | -1 | 11 | . | -2 | -331 | -15 | . | . | . | . | .
Cc1ccc(C2=NNC(C(O)C(O)C(O)C(C)O)S2)cc1 (stereo not given) | -1 | 6 | -2 | 1 | -124 | 2 | . | . | . | . | .
COCc1cc(C)nc(SCC[N+](C)(C)CC(=O)Nc2ccccc2)c1C#N | -3 | 4 | 19 | 0 | 9 | -6 | . | . | . | . | .
COc1ccc(OC)c(N/C=C/C(=O)c2ccccc2)c1 | 101* | 93* | 83* | -28 | 12 | 95* | 100* | 101* | 104* | 99* | 95*
N#Cc1ccc(Oc2ccc(-c3nc4ccccc4nc3-c3ccccc3)cc2)cc1C#N | -3 | -24 | -3 | 2 | -187 | -14 | . | . | . | . | .
O=C(OCc1ccccc1)N1CCC2CC1c1cc(NCCc3ccccc3)ccc12 (stereo not given) | . | . | . | 0 | 3 | . | . | . | . | . | .
Fc1ccccc1-c1nc(-c2ccc(-c3nn[nH]n3)cc2)no1 | 92* | 97* | . | -4 | -236 | 96* | 98* | 98* | 102* | 96* | 98*
N/C(=N\OC(=O)c1ccc(Cl)cc1)c1cccnc1 | 67* | 72* | 2 | 7 | 24 | 36 | 62* | 59* | 86* | 83* | 66*
O=C(Nc1ccc(N=Nc2ccccc2)cc1)c1ccc(Cl)cc1Cl | 4 | -5 | -4 | -1 | 20 | -1 | . | . | . | . | .
Cc1cc(C(=O)COc2cccc([N+](=O)[O-])c2)c(C)n1C1CC1 | 21 | 58* | . | -1 | 17 | 34 | 67* | 63* | 89* | 66* | 36
